Reference: ChEMBL document CHEMBL4196207, “Medermycin-Type Naphthoquinones from the Marine-Derived Streptomyces sp. XMA39” (J Nat Prod, 2018)
Values after ≈ are worked out from the molar mass of the structure shown. Positions of bridges follow the written chain, without caps; N, C: chain ends. Non-standard residues stand in square brackets, D forms with d. Residues, ends and D or L forms follow the SMILES beside them. *: point of attachment. Octanoyl(6-Me) = CCC(C)CCCCC(=O)*; Dab = NCC[C@H](N)C(=O)O

Legend:
[1] = system: PC-3; test: Cytotoxicity against human PC3 cells after 72 hrs by SRB assay; assay type: functional, cell-based; details: PC-3, 72 h
Summary of the method: (§1)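 SRB assay. Cells were seeded 24 h, then given a range of compound concentrations for 72 h at 37 °C. Fixed with cold 10% TCA for 2 h at 4 °C, washed, stained with 0.4% SRB, rinsed with 1% acetic acid, and dye dissolved in 10 mM Tris. OD read at 515 nm. IC50 by the Reed–Muench method.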

[2] = system: HCT-116; test: Cytotoxicity against human HCT116 cells after 72 hrs by SRB assay; assay type: functional, cell-based; details: HCT-116, 72 h; summary of the method: as §1
[3] = target: Rho-associated protein kinase 2 (Homo sapiens, UniProt O75116); test: Inhibition of ROCK2 (unknown origin) using SKT S2 as substrate measured after 30 mins by HTRF assay
Summary of the method: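 HTRF KinEASE format. Compound dilutions were added to a substrate/enzyme/ATP mixture and incubated 0.5 h at 37 °C. SA-XL665 and STK antibody–cryptate were then added, followed by 1 h at room temperature before HTRF read-out. Triplicate.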

[4] = system: Escherichia coli; test: Antimicrobial activity against Escherichia coli ATCC 25922 after 12 hrs by microdilution method; assay type: functional; details: ATCC 25922, 12 h
Summary of the method: (§2)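 Broth microdilution in 96-well plates. A 10 mg/mL DMSO stock was serially diluted in microbial cell suspension, 200 μL final. Plates were incubated at 37 °C for 12 h. MIC was read as the lowest concentration completely clear against a black background. Triplicate. E. coli strain ATCC 25922; C. albicans strain not specified.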

[5] = system: Staphylococcus aureus; test: Antimicrobial activity against methicillin-resistant Staphylococcus aureus ATCC 43300 after 12 hrs by microdilution method; assay type: functional; details: ATCC 43300, 12 h
Summary of the method: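 Broth microdilution. Compound stock of 10 mg/mL in DMSO was serially diluted with microbial cell suspension to a series of concentrations in 96-well plates. Plates were incubated at 37 °C for 12 h. MIC is the lowest concentration that stays completely clear against a black background. Vancomycin served as positive control. Tests were run in triplicate.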

[6] = system: Candida albicans; test: Antimicrobial activity against Candida albicans after 12 hrs by microdilution method; assay type: functional; summary of the method: as §2

Rho-associated protein kinase 2, sequence (O75116 whole entry): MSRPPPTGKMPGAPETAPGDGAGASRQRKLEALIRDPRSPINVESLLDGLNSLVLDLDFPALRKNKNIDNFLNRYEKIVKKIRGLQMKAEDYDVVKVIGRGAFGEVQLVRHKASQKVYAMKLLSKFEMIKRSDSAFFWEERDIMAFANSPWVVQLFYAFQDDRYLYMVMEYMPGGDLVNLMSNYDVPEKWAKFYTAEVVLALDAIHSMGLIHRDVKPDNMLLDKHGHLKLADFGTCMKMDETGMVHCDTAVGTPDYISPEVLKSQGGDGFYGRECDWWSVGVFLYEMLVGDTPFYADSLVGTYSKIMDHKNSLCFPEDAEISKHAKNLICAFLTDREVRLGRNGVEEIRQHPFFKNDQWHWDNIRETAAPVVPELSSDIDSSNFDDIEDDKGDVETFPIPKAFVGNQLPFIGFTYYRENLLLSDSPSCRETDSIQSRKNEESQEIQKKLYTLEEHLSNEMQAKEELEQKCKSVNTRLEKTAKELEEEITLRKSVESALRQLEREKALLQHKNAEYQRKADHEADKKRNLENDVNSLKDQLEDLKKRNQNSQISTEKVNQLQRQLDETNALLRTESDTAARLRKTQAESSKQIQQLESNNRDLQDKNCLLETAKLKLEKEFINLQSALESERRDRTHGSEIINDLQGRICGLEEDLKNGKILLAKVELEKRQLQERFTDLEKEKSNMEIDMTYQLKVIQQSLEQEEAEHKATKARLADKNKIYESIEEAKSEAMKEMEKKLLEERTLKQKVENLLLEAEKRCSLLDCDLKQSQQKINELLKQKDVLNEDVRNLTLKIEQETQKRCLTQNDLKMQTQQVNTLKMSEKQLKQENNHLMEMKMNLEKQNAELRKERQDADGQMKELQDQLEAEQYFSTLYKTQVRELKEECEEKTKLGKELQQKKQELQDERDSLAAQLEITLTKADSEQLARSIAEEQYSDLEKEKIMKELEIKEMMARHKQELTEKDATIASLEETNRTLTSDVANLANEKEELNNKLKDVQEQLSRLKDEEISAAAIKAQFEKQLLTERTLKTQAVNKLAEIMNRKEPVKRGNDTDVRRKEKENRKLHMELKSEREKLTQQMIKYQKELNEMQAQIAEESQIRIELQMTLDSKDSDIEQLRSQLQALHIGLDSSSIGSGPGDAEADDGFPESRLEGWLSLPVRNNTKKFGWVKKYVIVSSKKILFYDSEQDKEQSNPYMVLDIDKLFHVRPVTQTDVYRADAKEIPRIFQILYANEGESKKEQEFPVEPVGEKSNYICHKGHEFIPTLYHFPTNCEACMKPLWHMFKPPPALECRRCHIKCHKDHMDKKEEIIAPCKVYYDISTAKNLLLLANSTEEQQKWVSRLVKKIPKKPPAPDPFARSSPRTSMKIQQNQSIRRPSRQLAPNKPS

Row | SMILES | IC50 [1] [µM] | IC50 [2] [µM] | IC50 [3] [µM] | MIC [4] [µg/mL] | MIC [5] [µg/mL] | MIC [6] [µg/mL]
1 | COC(=O)C[C@H]1O[C@H](C)c2c(oc(=O)c3ccc([C@H]4C[C@@H](N(C)C)[C@H](O)[C@@H](C)O4)c(O)c3c2=O)[C@H]1O | > 40 | > 40 | > 20 | 10 (≈ 19.8 µM) | 15 (≈ 29.7 µM) | 10 (≈ 19.8 µM)
2 | COC(=O)C[C@@H]1C[C@@]2(O)C(=O)c3ccc([C@H]4C[C@@H](N(C)C)[C@H](O)[C@@H](C)O4)c(O)c3C(=O)[C@]2(O)[C@@H](C)O1 | 16 | 4.4 | > 20 | 5 (≈ 9.85 µM) | 6 (≈ 11.8 µM) | 9 (≈ 17.7 µM)
3 | C[C@H]1O[C@@H]2CC(=O)O[C@@H]2c2oc(=O)c3ccc([C@H]4C[C@@H](N(C)C)[C@H](O)[C@@H](C)O4)c(O)c3c(=O)c21 | > 40 | > 40 | > 20 | 8 (≈ 16.9 µM) | 12 (≈ 25.3 µM) | 7 (≈ 14.8 µM)
4 | COC(=O)C[C@H]1OC(C)=C2C(=O)c3c(ccc([C@H]4C[C@@H](N(C)C)[C@H](O)[C@@H](C)O4)c3O)C(=O)C2=C1O | 19 | 2.9 | 9 | 4 (≈ 8.21 µM) | 3 (≈ 6.15 µM) | 6 (≈ 12.3 µM)
5 | CCC(C)CCCCC(=O)N[C@@H](CCN)C(=O)N[C@H](C(=O)N[C@@H](CCN)C(=O)N[C@H]1CCNC(=O)[C@H]([C@@H](C)O)NC(=O)[C@H](CCN)NC(=O)[C@H](CCN)NC(=O)[C@H](CC(C)C)NC(=O)[C@@H](Cc2ccccc2)NC(=O)[C@H](CCN)NC1=O)[C@@H](C)O (some centres not stated) ({Octanoyl(6-Me)}-[Dab]T[Dab][Dab][Dab][dF]L[Dab][Dab]T; lactam 4-C) |  |  |  | 2 (≈ 1.66 µM) |  | 
6 | C[C@@H]1[C@H](O)[C@@H](C)/C=C/C=C/C=C/C=C/C=C/C=C/C=C/[C@H](O[C@@H]2O[C@H](C)[C@@H](O)[C@H](N)[C@@H]2O)C[C@@H]2O[C@](O)(C[C@@H](O)C[C@@H](O)[C@H](O)CC[C@@H](O)C[C@@H](O)CC(=O)O[C@H]1C)C[C@H](O)[C@H]2C(=O)O [AMPHOTERICIN B] |  |  |  |  |  | 2 (≈ 2.16 µM)
7 | C[C@H]1O[C@@H]2CC(=O)O[C@@H]2C2=C1C(=O)c1c(ccc([C@H]3C[C@@H](N(C)C)[C@H](O)[C@@H](C)O3)c1O)C2=O [LACTOQUINOMYCIN] | 0.015 | 0.043 | 0.011 | 2 (≈ 4.37 µM) | 0.25 (≈ 0.546 µM) | 5 (≈ 10.9 µM)
